# High-throughput results deposited in PubChem by several laboratories.
# Lmaj promast = reduces viability of Leishmania major promastigotes; inhibition, % at 10 µM; hit rate 9% among 200,000; resazurin fluorescence viability; in the data active = inhibition above about 50%;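 also: promastigotes grown with compound for 44 hours at 28 °C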
# HSV replic up = increases HSV replication in cells; hit rate 0.005% among 220,000; maximum fold increase; HSV replication augmentation in cells, fold increase; in the data active = maximum fold increase above about 1.5; tested in PC3 cells
# bCat nuc transl = alters nuclear translocation of beta-catenin in HeLa cells; nuclear translocation activity, % at 5 µM; immunofluorescence imaging; hit rate 0.3% among 190,000; AID 1665;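 active = nuclear translocation activity above 50% at 5 µM, with a well cell count of 50 or more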;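 also: per-cell ratio of nuclear to cytoplasmic median beta-catenin stain intensity; plate controls were DMSO negative control for no effect and GSK-3 inhibitor IX positive control for full effect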
#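 System: Human HeLa cells, endogenous beta-catenin | Compound dosing: 5 µM primary, 0.02–20 µM confirmation | Timing: 24 h compound exposure at 37°C, 5% CO2 | Measured by: Fluorescence imaging of beta-catenin antibody stain plus DAPI | Read-out basis: % activation of per-cell nuclear versus cytoplasmic median beta-catenin signal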
# MT stabilize HCS = microtubule stabilization, imaging screen; HeLa tubulin immunostaining HCS, 24 h; share of cells brighter than vehicle mean+2SD; % tubulin-high responders, % at 10 µM; hit rate 0.83% among 200,000;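 active = plate Z-score above 3 for both tubulin-high and condensed-nucleus cell shares, with cell loss under 80%, at 10 µM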;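 also: anti alpha tubulin signal scored within the nucleus-defined area of each cell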
# Dynein cargo inh = dynein cargo transport inhibition; hit rate 0.47% among 220,000; 3617.4 mouse cells, GR-EGFP nuclear translocation imaging; test concentration mostly 20 µM; stimulated with dexamethasone, 1 µM; hits give low values; z-score, hits read low;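 active = plate z-score of nuclear minus cytoplasmic receptor signal below a set negative limit, without overly bright fluorescence or cell loss, cut at about -3.5 in these data, passing the limit was not always enough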;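 also: z-score of nuclear minus cytoplasmic ring GR-EGFP intensity difference per well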
#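 Buffer or medium: tet-free medium with charcoal-stripped serum / Also added: dexamethasone agonist, 1.0 µM final, for 30 min / Timing: induction 48 h, compound 1 h, agonist 30 min / Measured by: high-content fluorescence imaging after fixation / Read-out: nuclear-to-cytoplasmic GR-EGFP distribution per well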
# Starred values were filed as active, the others as inactive; i = inactive; · = no result given. An excerpt weighted towards active compounds, which were near 8.9% of everything screened.
SMILES,Lmaj promast,HSV replic up,bCat nuc transl,MT stabilize HCS,Dynein cargo inh
Fc1ccccc1CNc1cc(Cl)cc(Cl)c1,2,i,0,2,-0.2
O=C(CNC(=O)c1ccc(S(=O)(=O)N2CCCC2)cc1)N/N=C/c1ccccc1,87*,i,-1,3,-0.62
CCOC(=O)N1CCN(CC(O)COCC2=CCC3CC2C3(C)C)CC1 (centres undefined),94*,i,-1,7,-0.28
CCCC1=NN2C(=N)/C(=C\c3cc(C)n(-c4cccc(C)c4)c3C)C(=O)N=C2S1,-1,i,-2,3,0.7
COC(=O)C1CCN(C(=O)COC(=O)[C@@H]2CC(O)CN2S(=O)(=O)c2ccc3c(c2)OCCO3)CC1 (some centres undefined),51*,i,-1,3,0.5
Cc1ccc([N+](=O)[O-])cc1-c1ccc(/C=N/NC(=O)CN2CCOCC2)o1,·,i,-7,·,0.33
Cc1ccc2c(c1)C=CC(C#N)N2C(=O)c1ccccc1 (centres undefined),23,i,56*,33*,-0.91
Cc1ccc(C)c(NC(=O)C(Sc2ncnc3ccccc23)c2ccccc2)c1 (centres undefined),73*,i,3,5,0.38
CC(C)(C)C1CCC(OC(=O)C[N+]2(C)CCCCC2)CC1 (centres undefined),75*,i,0,4,-0.59
c1ccc2c(C3=NNC(=NC4CC4)SC3)c[nH]c2c1,97*,i,·,2,-0.39
Cc1cc(C)c(NC(=O)COc2nc3ccccc3nc2C)c(C)c1,3,i,0,2,2
CSc1ccc(CCNC(=O)c2cc(C)nn2-c2ccccc2)cc1,·,i,-1,·,-0.71
Cc1csc(NC(=O)c2cc3c(C)nn(Cc4ccccc4Cl)c3s2)n1,96*,i,-1,2,2.2
CC(C)CCNC(=S)Nc1ccccc1F,52*,i,3,2,0.092
COc1ccc(N=C2SC(CC(=O)Nc3ccccc3OC)C(=O)N2Cc2ccco2)cc1 (centres undefined),99*,i,6,3,0.57
Cc1ccc(C)c2[nH]c(=O)c(CN(CCN3CCOCC3)Cc3nnnn3CC3CCCO3)cc12 (centres undefined),6,i,-4,4,2.8
CC(C)Oc1ccc(C(=O)Nc2ccc(N3CCCCC3)cc2)cc1,51*,i,-2,4,-0.53
CCOC(=O)c1c(NC(=O)CSc2nnc(-c3c[nH]c4ccccc34)n2CC)sc2c1CCCC2,55*,i,-1,5,-0.11
O=C(NCc1ccccc1)C1=C[C@@H](C2CC2)C[C@@H](OCc2ccc(CO)cc2)O1,3,i,0,2,-0.38
Cc1cc(C)c(C(N)=O)c(SCC(=O)c2cc(C)c(C)cc2C)n1,-1,i,-2,5,-0.87
COc1cc(/C=N/Nc2nc(Nc3ccccc3)nc(N3CCCCC3)n2)ccc1OCC(=O)O,-11,i,-1,5,-0.87
COc1ccc(N(CC(=O)Nc2cccc(C)c2C)S(=O)(=O)c2c(C)n[nH]c2C)cc1,15,i,-1,4,-1.4
O=Cc1ccc(O)c(O)c1,-1,i,·,4,-0.84
O=C(CCSCc1ccccc1F)N1CCN(c2ccccn2)CC1,-7,i,-1,3,1.4
CC1=CC(C)(C)N2C(=O)C3(C(C#N)=C(N)Oc4cc(O)ccc43)c3c(C)c(C)cc1c32 (centres undefined),54*,i,·,8,-1.2
SMILES,Lmaj promast,HSV replic up,bCat nuc transl,MT stabilize HCS,Dynein cargo inh
COc1ccc(N2CCN(c3ccc(NC(=O)C4CCCCC4)cc3C#N)CC2)cc1,-4,i,·,2,0.29
Cc1cccc(Nc2nc(N)c([N+](=O)[O-])c(N3CC(C)CC(C)C3)n2)c1 (centres undefined),93*,i,1,2,-1.2
Cc1[nH]c(=S)c(C#N)c2c1CCCC2,1,i,6,2,0.17
Cc1nnc(SCC(=O)N2c3ccccc3Sc3ccccc32)n1N,-5,i,0,3,-1.2
O=S(=O)(NC1CCCCC1Nc1ccc(Cl)cc1)c1ccccc1 (centres undefined),91*,i,-2,2,-0.85
COC(=O)c1ccc(S(=O)(=O)NCc2ccc(S(N)(=O)=O)cc2)o1,·,i,-2,·,-0.4
COc1ccc(OC)c(/C=N/NC(=O)c2cc3c(OC)c(OC)ccc3[nH]2)c1,72*,i,-1,2,0.097
Cn1c(-c2cccc([N+](=O)[O-])c2)cnc1NCc1cccc([N+](=O)[O-])c1,33,i,0,2,0.65
O=C(COC(=O)C1CC(=O)N(c2ccccc2)C1)c1ccccc1 (centres undefined),-6,i,-1,5,-0.67
O=C(NCC(=O)N1CCCCC1)c1ccc(Cl)cc1Cl,-2,i,·,3,0.56
O=S(=O)(c1ccccc1)c1cnn(-c2ccccc2)c1-c1ccc(F)cc1,50*,i,-3,4,0.69
COc1ccc(NC(=S)NC2CC3CCC(C2)N3Cc2ccco2)cc1 (centres undefined),42,i,2,3,1.1
COc1ccc(NC(=O)C23CC4CC(C2)CC(n2cnc(Br)n2)(C4)C3)c(OC)c1,5,i,-1,5,-0.54
O=C(/C=C/c1cn(CC(O)CN2CCCCCC2)c2ccccc12)c1cccs1 (centres undefined),100*,i,5,3,5.5
CC1CN(CCC(=O)Nc2ccc3c(c2)CCC3)CC(C)O1 (centres undefined),86*,i,1,4,0.014
NS(=O)(=O)c1ccc(NCc2cc(Cl)ccc2OCc2ccc(F)cc2)cc1,54*,i,·,2,0.27
COC(=O)[C@@]1(Cc2ccccc2)[C@H]2c3cc(C(=O)N4CCCC4)n(CCSCCO)c3C[C@H]2CN1C(=O)c1ccccc1,9,·,3,4,-0.067
S=c1[nH]nc(-c2cccnc2)n1/N=C/C=C/c1ccco1,-5,i,-1,3,-0.18
CN1CCN(C(=S)c2cn(Cc3ccccc3)c3ccccc23)CC1,22,i,-1,3,1.1
COc1ccc(C2N(c3ccc(C)cc3)CCN2c2ccc(C)cc2)cc1O,11,i,1,4,0.069
CCC[N+](CC#Cc1ccccc1)(CCC)CC(=O)c1ccc(Cl)cc1,100*,i,0,3,0.99
CCCN1CCC(=NNC(=O)c2ccc(Br)o2)CC1,-3,i,-1,3,-0.056
CC(=O)Cn1cnc2c(sc3nc(C)cc(C)c32)c1=O,·,i,2,·,-0.38
CCOC(=O)c1ccccc1NC(=O)Cn1c(-c2nonc2N)nc2ccccc21,10,i,63*,7,1.2
O=C(CN1C(=O)c2ccccc2C1=O)NNC1=NS(=O)(=O)c2ccccc21,61*,i,·,4,-0.77
CCN(CC)C1=CC(=[N+]2CCCC2)CC(C)(C)C1,100*,i,-4,4,-0.98
COCCNC(=O)/C(C#N)=C/c1ccc(-c2ccc(S(=O)(=O)N3CCOCC3)cc2)o1,78*,i,·,5,2.6
